# Source: ChEMBL document CHEMBL3407388, “Synthesis, anticancer activity and molecular docking studies on a series of heterocyclic trans-cyanocombretastatin analogues as antitubulin agents” (2015)
# What was measured:
# Format in all cases: functional
# LOX IMVI = experiment: Cytotoxicity against human LOXIMVI cells assessed as growth inhibition after 48 hrs by SRB assay
# Method in brief: (§1)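 NCI 60-cell panel; compounds passing a single-dose screen (10−5 M, 48 h) were tested at five 10-fold dilutions (10−4 to 10−8 M) with 48 h drug exposure. GI50 is the molar concentration giving 50% reduction in net cell growth relative to cell numbers on day 0.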
# TK-10 = experiment: Cytotoxicity against human TK10 cells assessed as growth inhibition after 48 hrs by SRB assay; settings: TK-10, 48 h
# NCI-H226 = experiment: Cytotoxicity against human NCI-H226 cells assessed as growth inhibition after 48 hrs by SRB assay; settings: NCI-H226, 48 h; method in brief: as §1
# HL-60(TB) = experiment: Cytotoxicity against human HL-60(TB) cells assessed as growth inhibition after 48 hrs by SRB assay; settings: HL-60, 48 h
# Method in brief: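 NCI 60-cell panel, leukemia subpanel. Five-dose screen at 10-fold dilutions from 10−4 to 10−8 M with 48 h drug exposure. GI50 is the molar concentration giving 50% reduction in net cell growth compared with cell numbers on day 0.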
# [1] = Cytotoxicity against human NCI-ADR-RES cells assessed as growth inhibition after 48 hrs by SRB assay; method in brief: as §1
# IGROV-1 = experiment: Cytotoxicity against human IGROV1 cells assessed as growth inhibition after 48 hrs by SRB assay; settings: IGROV-1, 48 h; method in brief: as §1
# CAKI-1 = experiment: Cytotoxicity against human Caki1 cells assessed as growth inhibition after 48 hrs by SRB assay; settings: CAKI-1, 48 h; method in brief: as §1
# SNB-19 = experiment: Cytotoxicity against human SNB19 cells assessed as growth inhibition after 48 hrs by SRB assay; settings: SNB-19, 48 h; method in brief: as §1
# [2] = Cytotoxicity against human OVCAR5 cells assessed as growth inhibition after 48 hrs by SRB assay; settings: OVCAR-5, 48 h; method in brief: as §1
# SF-295 = experiment: Cytotoxicity against human SF295 cells assessed as growth inhibition after 48 hrs by SRB assay; settings: SF-295, 48 h; method in brief: as §1
# [3] = Cytotoxicity against human OVCAR8 cells assessed as growth inhibition after 48 hrs by SRB assay; settings: OVCAR-8, 48 h; method in brief: as §1
# SN12C = experiment: Cytotoxicity against human SN12C cells assessed as growth inhibition after 48 hrs by SRB assay; method in brief: as §1
# MOLT-4 = experiment: Cytotoxicity against human MOLT4 cells assessed as growth inhibition after 48 hrs by SRB assay; settings: MOLT-4, 48 h; method in brief: as §1
# BT-549 = experiment: Cytotoxicity against human BT549 cells assessed as growth inhibition after 48 hrs by SRB assay; settings: BT-549, 48 h; method in brief: as §1
# [4] = Cytotoxicity against human UACC62 cells assessed as growth inhibition after 48 hrs by SRB assay; settings: UACC-62, 48 h
# NCI-H23 = experiment: Cytotoxicity against human NCI-H23 cells assessed as growth inhibition after 48 hrs by SRB assay; settings: NCI-H23, 48 h; method in brief: as §1
# HT-29 = experiment: Cytotoxicity against human HT-29 cells assessed as growth inhibition after 48 hrs by SRB assay; settings: HT-29, 48 h; method in brief: as §1
# HCC 2998 = experiment: Cytotoxicity against human HCC2998 cells assessed as growth inhibition after 48 hrs by SRB assay; settings: HCC 2998, 48 h; method in brief: as §1
# U-251 = experiment: Cytotoxicity against human U251 cells assessed as growth inhibition after 48 hrs by SRB assay; settings: U-251, 48 h
# [5] = Cytotoxicity against human HCT15 cells assessed as growth inhibition after 48 hrs by SRB assay; settings: HCT-15, 48 h; method in brief: as §1
# M14 = experiment: Cytotoxicity against human M14 cells assessed as growth inhibition after 48 hrs by SRB assay; settings: M14, 48 h; method in brief: as §1
# K562 = experiment: Cytotoxicity against human K562 cells assessed as growth inhibition after 48 hrs by SRB assay; settings: K562, 48 h; method in brief: as §1
# [6] = Cytotoxicity against human OVCAR3 cells assessed as growth inhibition after 48 hrs by SRB assay; settings: OVCAR-3, 48 h; method in brief: as §1
# SF-539 = experiment: Cytotoxicity against human SF539 cells assessed as growth inhibition after 48 hrs by SRB assay; settings: SF-539, 48 h; method in brief: as §1
# MDA-MB-231 = experiment: Cytotoxicity against human MDA-MB-231 cells assessed as growth inhibition after 48 hrs by SRB assay; settings: MDA-MB-231, 48 h; method in brief: as §1
# [7] = Cytotoxicity against human OVCAR4 cells assessed as growth inhibition after 48 hrs by SRB assay; settings: OVCAR-4, 48 h; method in brief: as §1
# [8] = Cytotoxicity against human PC3 cells assessed as growth inhibition after 48 hrs by SRB assay; settings: PC-3, 48 h; method in brief: as §1
# SF-268 = experiment: Cytotoxicity against human SF268 cells assessed as growth inhibition after 48 hrs by SRB assay; settings: SF-268, 48 h; method in brief: as §1
# DU-145 = experiment: Cytotoxicity against human DU145 cells assessed as growth inhibition after 48 hrs by SRB assay; settings: DU-145, 48 h; method in brief: as §1
# SNB-75 = experiment: Cytotoxicity against human SNB75 cells assessed as growth inhibition after 48 hrs by SRB assay; settings: SNB-75, 48 h
# 786-0 = experiment: Cytotoxicity against human 786-0 cells assessed as growth inhibition after 48 hrs by SRB assay; settings: 786-0, 48 h; method in brief: as §1
# COLO 205 = experiment: Cytotoxicity against human COLO205 cells assessed as growth inhibition after 48 hrs by SRB assay; settings: COLO 205, 48 h; method in brief: as §1
# KM12 = experiment: Cytotoxicity against human KM12 cells assessed as growth inhibition after 48 hrs by SRB assay; settings: KM12, 48 h; method in brief: as §1
# RPMI-8226 = experiment: Cytotoxicity against human RPMI8226 cells assessed as growth inhibition after 48 hrs by SRB assay; settings: RPMI-8226, 48 h; method in brief: as §1
# [9] = Cytotoxicity against human UO31 cells assessed as growth inhibition after 48 hrs by SRB assay; settings: UO-31, 48 h
# MDA-MB-435 = experiment: Cytotoxicity against human MDA-MB-435 cells assessed as growth inhibition after 48 hrs by SRB assay; settings: MDA-MB-435, 48 h; method in brief: as §1
# SW-620 = experiment: Cytotoxicity against human SW620 cells assessed as growth inhibition after 48 hrs by SRB assay; settings: SW-620, 48 h
# A498 = experiment: Cytotoxicity against human A498 cells assessed as growth inhibition after 48 hrs by SRB assay; settings: A498, 48 h; method in brief: as §1
# [10] = Cytotoxicity against human HCT116 cells assessed as growth inhibition after 48 hrs by SRB assay; settings: HCT-116, 48 h; method in brief: as §1
# SK-MEL-5 = experiment: Cytotoxicity against human SK-MEL-5 cells assessed as growth inhibition after 48 hrs by SRB assay; settings: SK-MEL-5, 48 h; method in brief: as §1
# NCI-H460 = experiment: Cytotoxicity against human NCI-H460 cells assessed as growth inhibition after 48 hrs by SRB assay; settings: NCI-H460, 48 h; method in brief: as §1
# MCF7 = experiment: Cytotoxicity against human MCF7 cells assessed as growth inhibition after 48 hrs by SRB assay; settings: MCF7, 48 h; method in brief: as §1
# SK-OV-3 = experiment: Cytotoxicity against human SKOV3 cells assessed as growth inhibition after 48 hrs by SRB assay; settings: SK-OV-3, 48 h; method in brief: as §1
smiles,measurement,setting,value
COc1ccc(/C(C#N)=C/c2cc3ccccc3o2)cc1OC,GI50,LOX IMVI,930 nM
same,GI50,TK-10,2280 nM
same,GI50,NCI-H226,34.5 µM
same,GI50,HL-60(TB),481 nM
same,GI50,[1],317 nM
same,GI50,IGROV-1,1270 nM
same,GI50,CAKI-1,492 nM
same,GI50,SNB-19,5.55 µM
same,GI50,[2],5.23 µM
same,GI50,SF-295,708 nM
same,GI50,[3],3.98 µM
same,GI50,SN12C,956 nM
same,GI50,MOLT-4,548 nM
same,GI50,BT-549,950 nM
same,GI50,[4],557 nM
same,GI50,NCI-H23,3.11 µM
same,GI50,HT-29,373 nM
same,GI50,HCC 2998,2.33 µM
same,GI50,U-251,760 nM
same,GI50,[5],469 nM
same,GI50,M14,437 nM
same,GI50,K562,467 nM
same,GI50,[6],279 nM
same,GI50,SF-539,1560 nM
same,GI50,MDA-MB-231,1210 nM
same,GI50,[7],7.19 µM
same,GI50,[8],2410 nM
same,GI50,SF-268,2.05 µM
same,GI50,DU-145,1300 nM
same,GI50,SNB-75,1780 nM
same,GI50,786-0,5.84 µM
same,GI50,COLO 205,404 nM
same,GI50,KM12,356 nM
same,GI50,RPMI-8226,1320 nM
same,GI50,[9],3.79 µM
same,GI50,MDA-MB-435,229 nM
same,GI50,SW-620,388 nM
same,GI50,A498,540 nM
same,GI50,[10],418 nM
same,GI50,SK-MEL-5,564 nM
same,GI50,NCI-H460,472 nM
same,GI50,MCF7,446 nM
same,GI50,SK-OV-3,2490 nM
COc1cc(/C(C#N)=C/c2coc3ccccc23)cc(OC)c1OC,GI50,LOX IMVI,993 nM
same,GI50,TK-10,2100 nM
same,GI50,NCI-H226,6.2 µM
same,GI50,HL-60(TB),1030 nM
same,GI50,[1],382 nM
same,GI50,IGROV-1,3060 nM
same,GI50,CAKI-1,650 nM
same,GI50,SNB-19,3.63 µM
same,GI50,[2],3.33 µM
same,GI50,SF-295,446 nM
same,GI50,[3],2.9 µM
same,GI50,SN12C,2170 nM
same,GI50,MOLT-4,3820 nM
same,GI50,BT-549,927 nM
same,GI50,[4],519 nM
same,GI50,NCI-H23,4.58 µM
same,GI50,HT-29,394 nM
same,GI50,HCC 2998,4.13 µM
same,GI50,U-251,605 nM
same,GI50,[5],492 nM
same,GI50,M14,667 nM
same,GI50,K562,513 nM
same,GI50,[6],277 nM
same,GI50,SF-539,442 nM
same,GI50,MDA-MB-231,1710 nM
same,GI50,[7],2.61 µM
same,GI50,[8],1840 nM
same,GI50,SF-268,4.79 µM
same,GI50,DU-145,1880 nM
same,GI50,SNB-75,769 nM
same,GI50,786-0,6.11 µM
same,GI50,COLO 205,449 nM
same,GI50,KM12,586 nM
same,GI50,RPMI-8226,2470 nM
same,GI50,[9],2.89 µM
same,GI50,MDA-MB-435,278 nM
same,GI50,SW-620,504 nM
same,GI50,A498,458 nM
same,GI50,[10],517 nM
same,GI50,SK-MEL-5,336 nM
same,GI50,NCI-H460,839 nM
same,GI50,MCF7,376 nM
same,GI50,SK-OV-3,1710 nM
